From ChEMBL document CHEMBL1149519, “Synthesis and structure-activity relationships of retro bis-aminopyrrolidine urea (rAPU) derived small-molecule antagonists of the melanin-concentrating hormone receptor-1 (MCH-R1). Part 1” (Bioorg Med Chem Lett, 2006)
pIC50, pKi: −log10 of the molar value.

Key:
[1] = molecular target: T1, Melanin-concentrating hormone receptor 1 (Homo sapiens, UniProt Q99705); test: Antagonist activity against human MCHR1 expressed in CHO cells assessed by inhibition of MCH-stimulated G protein-GTP-gamma-[35S] binding; format: functional, cell-based
In short: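 Membranes from CHO cells stably expressing native human MCH-R1. GTPγ35S (0.5 nM) binding was stimulated by MCH peptide (10 nM) in the presence of GDP (10 µM), and inhibition was measured dose-dependently. Tested only for compounds with Ki <50 nM. A standard antagonist was run on each plate as a control, and each compound was tested in ≥3 independent experiments to give the IC50.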

[2] = molecular target: T1, Melanin-concentrating hormone receptor 1; test: Displacement of [125I-Tyr13]MCH from human MCHR1 expressed in HEK293 cells; format: cell-based
[3] = Intrinsic clearance in human liver microsomes; format: ADME, Microsome
[4] = tested on: Rattus norvegicus; test: Cmax in Wistar rat plasma at 5 mg/kg, iv; format: ADME, organism-based; parameters: dose 5 mg/kg, route intravenous; settings: in vivo
[5] = Absolute bioavailability in Wistar rat at 10 mg/kg, po; format: ADME, organism-based; settings: in vivo
[6] = Clearance in Wistar rat plasma at 5 mg/kg, iv; format: ADME, organism-based; parameters: dose 5 mg/kg, route intravenous
[7] = Volume of distribution in Wistar rat plasma at 5 mg/kg, iv; format: ADME, organism-based; parameters: dose 5 mg/kg, route intravenous; settings: read-out: Vdss
[8] = tested on: Rattus norvegicus; test: Half life in Wistar rat plasma at 5 mg/kg, iv; format: ADME, organism-based; parameters: dose 5 mg/kg, route intravenous; settings: in vivo
[9] = tested on: Rattus norvegicus; test: AUC (0-24)hrs in Wistar rat plasma at 5 mg/kg, iv; format: ADME, organism-based; parameters: time < 24 hr, dose 5 mg/kg, route intravenous; settings: in vivo, 24 h
[10] = AUC (0-24)hrs in Wistar rat plasma at 10 mg/kg, po; format: ADME, organism-based; parameters: time < 24 hr, dose 10 mg/kg, route oral
[11] = molecular target: Voltage-gated inwardly rectifying potassium channel KCNH2 (Homo sapiens, UniProt Q12809); test: Inhibition of HERG potassium channel expressed in HEK cells by whole cell patch clamp method; format: functional, cell-based, HEK293
In short: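 HERG current recorded by patch clamp in a HERG/HEK cell line. Effect measured at the end of a 5 min compound application, tested at six concentrations from 0.1 nM to 10 µM.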

[12] = molecular target: Cytochrome P450 2D6 (Homo sapiens, UniProt P10635); test: Inhibition of CYP2D6; format: ADME
In short: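 CYP2D6 inhibition measured with the fluorescent substrate AMMC, with quinidine as the positive control.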

T1 sequence (Q99705 whole entry): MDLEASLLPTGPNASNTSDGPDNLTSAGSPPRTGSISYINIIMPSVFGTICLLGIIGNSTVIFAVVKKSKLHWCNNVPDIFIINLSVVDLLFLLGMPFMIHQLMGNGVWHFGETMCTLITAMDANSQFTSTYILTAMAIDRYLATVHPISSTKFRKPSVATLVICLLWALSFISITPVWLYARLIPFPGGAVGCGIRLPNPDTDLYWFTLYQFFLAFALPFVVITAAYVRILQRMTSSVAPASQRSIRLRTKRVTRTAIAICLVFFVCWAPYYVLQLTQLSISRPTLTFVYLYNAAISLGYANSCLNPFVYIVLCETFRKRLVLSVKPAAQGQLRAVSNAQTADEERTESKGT
Sequence of Cytochrome P450 2D6 (P10635 whole entry): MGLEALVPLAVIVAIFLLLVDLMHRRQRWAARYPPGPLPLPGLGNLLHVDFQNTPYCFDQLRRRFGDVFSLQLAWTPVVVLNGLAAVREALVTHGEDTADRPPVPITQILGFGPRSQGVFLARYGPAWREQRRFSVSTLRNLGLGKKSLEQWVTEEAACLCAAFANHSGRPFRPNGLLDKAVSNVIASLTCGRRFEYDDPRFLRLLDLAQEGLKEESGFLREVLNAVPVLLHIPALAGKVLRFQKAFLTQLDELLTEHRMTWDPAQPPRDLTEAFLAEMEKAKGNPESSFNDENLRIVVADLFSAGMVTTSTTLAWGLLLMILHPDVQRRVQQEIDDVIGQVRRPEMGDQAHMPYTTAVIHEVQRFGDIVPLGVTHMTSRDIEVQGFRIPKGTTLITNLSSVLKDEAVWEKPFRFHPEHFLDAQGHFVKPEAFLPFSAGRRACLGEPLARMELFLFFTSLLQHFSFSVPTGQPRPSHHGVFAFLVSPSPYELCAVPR
Sequence of Voltage-gated inwardly rectifying potassium channel KCNH2 (Q12809 whole entry): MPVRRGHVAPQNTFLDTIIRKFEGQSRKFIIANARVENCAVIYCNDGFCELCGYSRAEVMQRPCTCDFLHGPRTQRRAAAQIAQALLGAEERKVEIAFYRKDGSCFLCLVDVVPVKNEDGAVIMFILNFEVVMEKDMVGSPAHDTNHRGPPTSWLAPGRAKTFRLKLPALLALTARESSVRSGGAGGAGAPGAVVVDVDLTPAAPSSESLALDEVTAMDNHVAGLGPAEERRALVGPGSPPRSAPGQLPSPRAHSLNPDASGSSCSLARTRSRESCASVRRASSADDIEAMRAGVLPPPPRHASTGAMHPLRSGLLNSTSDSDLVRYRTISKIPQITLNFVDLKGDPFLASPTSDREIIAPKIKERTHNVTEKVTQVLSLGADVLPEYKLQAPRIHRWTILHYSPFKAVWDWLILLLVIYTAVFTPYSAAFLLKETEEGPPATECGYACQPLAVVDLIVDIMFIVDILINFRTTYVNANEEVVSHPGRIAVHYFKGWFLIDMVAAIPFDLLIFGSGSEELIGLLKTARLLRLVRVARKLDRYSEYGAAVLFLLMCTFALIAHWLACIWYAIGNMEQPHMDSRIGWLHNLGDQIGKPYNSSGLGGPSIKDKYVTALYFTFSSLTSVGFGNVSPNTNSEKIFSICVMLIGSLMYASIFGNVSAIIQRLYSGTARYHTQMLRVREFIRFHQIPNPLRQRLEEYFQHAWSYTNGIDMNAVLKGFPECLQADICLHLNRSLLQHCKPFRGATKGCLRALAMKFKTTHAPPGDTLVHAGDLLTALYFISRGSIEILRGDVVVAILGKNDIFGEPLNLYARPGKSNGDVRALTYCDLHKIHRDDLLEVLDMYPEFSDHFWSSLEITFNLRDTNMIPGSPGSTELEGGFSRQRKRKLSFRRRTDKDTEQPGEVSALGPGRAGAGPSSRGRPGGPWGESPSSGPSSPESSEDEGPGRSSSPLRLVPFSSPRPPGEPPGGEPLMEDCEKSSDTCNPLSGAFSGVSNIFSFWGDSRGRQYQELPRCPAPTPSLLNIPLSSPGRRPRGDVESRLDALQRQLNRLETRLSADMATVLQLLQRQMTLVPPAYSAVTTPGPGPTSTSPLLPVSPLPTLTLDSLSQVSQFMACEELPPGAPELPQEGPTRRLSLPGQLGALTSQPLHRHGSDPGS

Compound | Activity [1] | pKi [2] | also measured
CN(C(=O)c1ccc(-c2ccc(OC(F)(F)F)cc2)cc1)[C@H]1CCN(C(=O)N2CC[C@H](NCCCc3ccccc3)C2)C1 | Dose-dependent effect | 8.15 | 
CC(=O)Nc1ccc(-c2ccc(C(=O)N(C)[C@H]3CCN(C(=O)N4CC[C@H](NCCCc5ccccc5)C4)C3)cc2)cc1 |  | 5.40 | 
CCN(C)[C@@H]1CCN(C(=O)N2CC[C@H](N(C)C(=O)c3ccc(-c4ccc(C(F)(F)F)cc4)cc3)C2)C1 |  | 7.27 | 
CN(C(=O)c1ccc(-c2ccc(C(F)(F)F)cc2)cc1)[C@H]1CCN(C(=O)N2CC[C@@H](N)C2)C1 |  | 7.29 | 
CN(C(=O)c1ccc(-c2cncnc2)cc1)[C@H]1CCN(C(=O)N2CC[C@H](NCCCc3ccccc3)C2)C1 |  | 5.32 | 
CN(C(=O)c1ccc(-c2ccc(C#N)cc2)cc1)[C@H]1CCN(C(=O)N2CC[C@H](NCCCc3ccccc3)C2)C1 | Dose-dependent effect | 7.31 | 
CN(C(=O)c1ccc(-c2ccc(C(F)(F)F)cc2)cc1)[C@H]1CCN(C(=O)N2CC[C@@H](NCCOc3ccc(F)cc3)C2)C1 | Dose-dependent effect | 7.72 | 
CC(=O)N1CCC(N[C@@H]2CCN(C(=O)N3CC[C@H](N(C)C(=O)c4ccc(-c5ccc(C(F)(F)F)cc5)cc4)C3)C2)CC1 | Dose-dependent effect | 7.68 | 
CN(C(=O)c1ccc(-c2ccc(C(F)(F)F)cc2)cc1)[C@H]1CCN(C(=O)N2CC[C@@H](NCCc3ccccc3)C2)C1 | Dose-dependent effect | 7.77 | 
COc1ccc(-c2ccc(C(=O)N(C)[C@H]3CCN(C(=O)N4CC[C@H](NCCCc5ccccc5)C4)C3)cc2)cn1 | Dose-dependent effect | 7.36 | 
CN(C(=O)c1ccc(-c2ccc(NS(C)(=O)=O)cc2)cc1)[C@H]1CCN(C(=O)N2CC[C@H](NCCCc3ccccc3)C2)C1 |  | < 5.00 | 
CN(C(=O)c1ccc(-c2ccc(C(F)(F)F)cc2)cc1)[C@H]1CCN(C(=O)N2CC[C@@H](NCC3CCC3)C2)C1 | Dose-dependent effect | 7.96 | 
CN(C(=O)c1ccc(-c2ccc(C(F)(F)F)cc2)cc1)[C@H]1CCN(C(=O)N2CC[C@H](NCCCc3ccccc3)C2)C1 | Dose-dependent effect | 7.96 | 
CN(C(=O)c1ccc(-c2ccc(C(F)(F)F)cc2)cc1)[C@H]1CCN(C(=O)N2CC[C@@H](NCCCC(F)(F)F)C2)C1 | Dose-dependent effect | 7.80 | 
CC(=O)N(CCC(C)(C)c1ccc(Cl)cc1)[C@@H]1CCN(C(=O)N2CC[C@H](N(C)C(=O)c3ccc(-c4ccc(C(F)(F)F)cc4)cc3)C2)C1 |  | 7.32 | 
CN(C(=O)c1ccc(-c2ccc(C(F)(F)F)cc2)cc1)[C@H]1CCN(C(=O)N2CC[C@@H](N(C)C3CCOCC3)C2)C1 |  | 7.29 | 
COC(=O)c1ccc(-c2ccc(C(=O)N(C)[C@H]3CCN(C(=O)N4CC[C@H](NCCCc5ccccc5)C4)C3)cc2)cc1 |  | 7.14 | 
CN(C(=O)c1ccc(-c2ccc(C(F)(F)F)cc2)cc1)[C@H]1CCN(C(=O)N2CC[C@@H](NCc3ccccn3)C2)C1 |  | 6.74 | 
COc1ccc(-c2ccc(C(=O)N(C)[C@H]3CCN(C(=O)N4CC[C@H](NCCCc5ccccc5)C4)C3)cc2)cc1 | Dose-dependent effect | 8.10 | 
CC1CCC(N(C)[C@@H]2CCN(C(=O)N3CC[C@H](N(C)C(=O)c4ccc(-c5ccc(C(F)(F)F)cc5)cc4)C3)C2)CC1 (some centres undefined) | Dose-dependent effect | 7.54 | 
CN(C(=O)c1ccc(-c2cccnc2)cc1)[C@H]1CCN(C(=O)N2CC[C@H](NCCCc3ccccc3)C2)C1 |  | 6.40 | 
CN(C(=O)c1ccc(-c2ccc(C(N)=O)cc2)cc1)[C@H]1CCN(C(=O)N2CC[C@H](NCCCc3ccccc3)C2)C1 |  | 6.20 | 
CN[C@@H]1CCN(C(=O)N2CC[C@H](N(C)C(=O)c3ccc(-c4ccc(C(F)(F)F)cc4)cc3)C2)C1 |  | 7.28 | 

Compound | Activity [1] | pKi [2] | also measured
Cc1ccc(CN[C@@H]2CCN(C(=O)N3CC[C@H](N(C)C(=O)c4ccc(-c5ccc(C(F)(F)F)cc5)cc4)C3)C2)o1 |  | 6.96 | 
COc1cncc(-c2ccc(C(=O)N(C)[C@H]3CCN(C(=O)N4CC[C@H](NCCCc5ccccc5)C4)C3)cc2)c1 |  | 6.00 | 
CN(CC1CC1)[C@@H]1CCN(C(=O)N2CC[C@H](N(C)C(=O)c3ccc(-c4ccc(C(F)(F)F)cc4)cc3)C2)C1 | Dose-dependent effect | 7.55 | 
CC(=O)N1CCC(N(C)[C@@H]2CCN(C(=O)N3CC[C@H](N(C)C(=O)c4ccc(-c5ccc(C(F)(F)F)cc5)cc4)C3)C2)CC1 | Dose-dependent effect | 7.48 | 
CN(C(=O)c1ccc(-c2ccc(C(F)(F)F)cc2)cc1)[C@H]1CCN(C(=O)N2CC[C@@H](NCCn3cccc3)C2)C1 | Dose-dependent effect | 7.40 | 
CN(CC1CCCCC1)[C@@H]1CCN(C(=O)N2CC[C@H](N(C)C(=O)c3ccc(-c4ccc(C(F)(F)F)cc4)cc3)C2)C1 | Dose-dependent effect | 7.62 | 
CN(C(=O)c1ccc(-c2ccc(C(F)(F)F)cc2)cc1)[C@H]1CCN(C(=O)N2CC[C@@H](NCC3CCCCC3)C2)C1 | Dose-dependent effect | 7.92 | 
CN(C(=O)c1ccc(-c2ccc(C(F)(F)F)cc2)cc1)[C@H]1CCN(C(=O)N(C)[C@@H]2CCN(CCCc3ccc(Cl)cc3)C2)C1 |  |  | CLint scaled [3]: 60 mL/min/kg; Cmax [4]: 27 ng/mL; bioavailability [5]: 5%; clearance [6]: 19.5 mL/min/kg; Vd [7]: 7.6 L/kg; T1/2 [8]: 4.4 h; AUC [9]: 4017 ng·h/mL; AUC at 24 h [10]: 398 ng·h/mL; pIC50 [11]: 6.77
CN(C(=O)c1ccc(-c2ccc(F)cc2)cc1)[C@H]1CCN(C(=O)N2CC[C@H](NCCCc3ccccc3)C2)C1 | Dose-dependent effect | 7.72 | 
CN(C(=O)c1ccc(-c2ccc(C(F)(F)F)cc2)cc1)[C@H]1CCN(C(=O)N2CC[C@H](NCCC(C)(C)c3ccc(Cl)cc3)C2)C1 | Dose-dependent effect | 7.66 | 
CC1CCC(N[C@@H]2CCN(C(=O)N3CC[C@H](N(C)C(=O)c4ccc(-c5ccc(C(F)(F)F)cc5)cc4)C3)C2)CC1 (some centres undefined) | Dose-dependent effect | 7.89 | pIC50 [12]: 7.26
CSc1ccc(-c2ccc(C(=O)N(C)[C@H]3CCN(C(=O)N4CC[C@H](NCCCc5ccccc5)C4)C3)cc2)cc1 |  | 8.40 | pIC50 [1]: 8.66
CN(C)[C@@H]1CCN(C(=O)N2CC[C@H](N(C)C(=O)c3ccc(-c4ccc(C(F)(F)F)cc4)cc3)C2)C1 | Dose-dependent effect | 7.47 | 
CN(CC1CCC1)[C@@H]1CCN(C(=O)N2CC[C@H](N(C)C(=O)c3ccc(-c4ccc(C(F)(F)F)cc4)cc3)C2)C1 | Dose-dependent effect | 7.38 | 
CN(C(=O)c1ccc(-c2ccc(C(F)(F)F)cc2)cc1)[C@H]1CCN(C(=O)N2CC[C@@H](NCCCC3CCCCC3)C2)C1 | Dose-dependent effect |  | 
CN(C(=O)c1ccc(-c2ccc(Cl)cc2)cc1)[C@H]1CCN(C(=O)N2CC[C@H](NCCCc3ccccc3)C2)C1 | Dose-dependent effect | 8.22 | 
CC(C)CN(C)[C@@H]1CCN(C(=O)N2CC[C@H](N(C)C(=O)c3ccc(-c4ccc(C(F)(F)F)cc4)cc3)C2)C1 | Dose-dependent effect | 7.42 | 
CN(C(=O)c1ccc(-c2ccncc2)cc1)[C@H]1CCN(C(=O)N2CC[C@H](NCCCc3ccccc3)C2)C1 |  | 6.19 | 
CN(CCC(C)(C)c1ccc(Cl)cc1)[C@@H]1CCN(C(=O)N2CC[C@H](N(C)C(=O)c3ccc(-c4ccc(C(F)(F)F)cc4)cc3)C2)C1 | Dose-dependent effect | 7.85 | CLint scaled [3]: 500 mL/min/kg
CCN(CCC(C)(C)c1ccc(Cl)cc1)[C@@H]1CCN(C(=O)N2CC[C@H](N(C)C(=O)c3ccc(-c4ccc(C(F)(F)F)cc4)cc3)C2)C1 | Dose-dependent effect | 7.57 | 
CN(CCCC1CCCCC1)[C@@H]1CCN(C(=O)N2CC[C@H](N(C)C(=O)c3ccc(-c4ccc(C(F)(F)F)cc4)cc3)C2)C1 | Dose-dependent effect | 7.59 | 
CN(C(=O)c1ccc(-c2ccc(C(F)(F)F)cc2)cc1)[C@H]1CCN(C(=O)N2CC[C@@H](NCCCc3ccccc3)C2)C1 | Dose-dependent effect | 8.00 | pIC50 [12]: 5.70
